From ChEMBL document CHEMBL4689842, “EUbOPEN Chemogenomics Library wave 1” (2021)

Legend:
Fibroblast = assay: Incucyte cell viability with human fibroblast; assay type: toxicity, cell-based; conditions: 10 µM, compound concentration 10 uM; note: filed as whole numbers so only -1 and 0 and 1 occur
HEK-293T = assay: Multiplex assay against HEK293T; assay type: toxicity, cell-based; conditions: human;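 for Population Tubulin-Different-Phenotype (%): share of the cells with healthy nuclei that show this phenotype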
Outline: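 Compound was added to live cells that had been stained at seeding with Hoechst33342, BioTracker Green Microtubule Cytoskeleton Dye, MitoTracker Red and Annexin V Alexa Fluor 680, and imaging followed on a CQ1 microscope at 37°C and 5% CO2. CellPathfinder machine-learning gating divided cells into Hoechst high-intensity objects or normal cells, normal cells into healthy, pyknosed or fragmented nuclei, and pyknosed cells into mitotic or apoptotic. Tubulin, mitochondrial-mass and membrane-permeability phenotypes are per cents of healthy-nucleus cells.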

[1] = 12 h, 1 µM, compound concentration 1 uM, replicate 1
[2] = 12 h, 1 µM, compound concentration 1 uM, replicate 2
[3] = 12 h, 10 µM, compound concentration 10 uM, replicate 1
[4] = 12 h, 10 µM, compound concentration 10 uM, replicate 2
[5] = 24 h, 1 µM, compound concentration 1 uM, replicate 1
[6] = 24 h, 1 µM, compound concentration 1 uM, replicate 2
[7] = 24 h, 10 µM, compound concentration 10 uM, replicate 1
[8] = 24 h, 10 µM, compound concentration 10 uM, replicate 2

Structure (SMILES): CC(C)(C)c1cnc(CSc2cnc(NC(=O)C3CCNCC3)s2)o1 [BMS-387032]
- Growth Rate (Fibroblast; 0 h, replicate number 1, timepoint 0 hours): 0
- Growth Rate (Fibroblast; 6 h, replicate number 1, timepoint 6 hours): 0
- Growth Rate (Fibroblast; 12 h, replicate number 1, timepoint 12 hours): 0
- Growth Rate (Fibroblast; 18 h, replicate number 1, timepoint 18 hours): 0
- Growth Rate (Fibroblast; 24 h, replicate number 1, timepoint 24 hours): 0
- Population Apoptotic (%) (HEK-293T; [1]): 25%
- Population Fragmented Nuclei (%) (HEK-293T; [1]): 21%
- Population Healthy Nuclei (%) (HEK-293T; [1]): 51%
- Population Hoechst High Intensity Objects (%) (HEK-293T; [1]): 19%
- Population Membrane Permeable-Phenotype (%) (HEK-293T; [1]): 3%
- Population Mitochondria Different-Phenotype (%) (HEK-293T; [1]): 8%
- Population Mitotic Cells (%) (HEK-293T; [1]): 74%
- Population Normal (%) (HEK-293T; [1]): 80%
- Population Pyknosed Nuclei (%) (HEK-293T; [1]): 27%
- Population Tubulin-Different-Phenotype (%) (HEK-293T; [1]): 4%
- Total Cell Count (HEK-293T; [1]): 507
- Population Apoptotic (%) (HEK-293T; [2]): 21%
- Population Fragmented Nuclei (%) (HEK-293T; [2]): 4%
- Population Healthy Nuclei (%) (HEK-293T; [2]): 85%
- Population Hoechst High Intensity Objects (%) (HEK-293T; [2]): 4%
- Population Membrane Permeable-Phenotype (%) (HEK-293T; [2]): 1%
- Population Mitochondria Different-Phenotype (%) (HEK-293T; [2]): 25%
- Population Mitotic Cells (%) (HEK-293T; [2]): 78%
- Population Normal (%) (HEK-293T; [2]): 95%
- Population Pyknosed Nuclei (%) (HEK-293T; [2]): 10%
- Population Tubulin-Different-Phenotype (%) (HEK-293T; [2]): 13%
- Total Cell Count (HEK-293T; [2]): 981
- Population Apoptotic (%) (HEK-293T; [3]): 23%
- Population Fragmented Nuclei (%) (HEK-293T; [3]): 15%
- Population Healthy Nuclei (%) (HEK-293T; [3]): 51%
- Population Hoechst High Intensity Objects (%) (HEK-293T; [3]): 21%
- Population Membrane Permeable-Phenotype (%) (HEK-293T; [3]): 4%
- Population Mitochondria Different-Phenotype (%) (HEK-293T; [3]): 17%
- Population Mitotic Cells (%) (HEK-293T; [3]): 76%
- Population Normal (%) (HEK-293T; [3]): 78%
- Population Pyknosed Nuclei (%) (HEK-293T; [3]): 33%
- Population Tubulin-Different-Phenotype (%) (HEK-293T; [3]): 27%
- Total Cell Count (HEK-293T; [3]): 549
- Population Apoptotic (%) (HEK-293T; [4]): 24%
- Population Fragmented Nuclei (%) (HEK-293T; [4]): 2%
- Population Healthy Nuclei (%) (HEK-293T; [4]): 86%
- Population Hoechst High Intensity Objects (%) (HEK-293T; [4]): 10%
- Population Membrane Permeable-Phenotype (%) (HEK-293T; [4]): 1%
- Population Mitochondria Different-Phenotype (%) (HEK-293T; [4]): 42%
- Population Mitotic Cells (%) (HEK-293T; [4]): 75%
- Population Normal (%) (HEK-293T; [4]): 90%
- Population Pyknosed Nuclei (%) (HEK-293T; [4]): 10%
- Population Tubulin-Different-Phenotype (%) (HEK-293T; [4]): 58%
- Total Cell Count (HEK-293T; [4]): 880
- Population Apoptotic (%) (HEK-293T; [5]): 27%
- Population Fragmented Nuclei (%) (HEK-293T; [5]): 21%
- Population Healthy Nuclei (%) (HEK-293T; [5]): 53%
- Population Hoechst High Intensity Objects (%) (HEK-293T; [5]): 20%
- Population Membrane Permeable-Phenotype (%) (HEK-293T; [5]): 6%
- Population Mitochondria Different-Phenotype (%) (HEK-293T; [5]): 9%
- Population Mitotic Cells (%) (HEK-293T; [5]): 72%
- Population Normal (%) (HEK-293T; [5]): 79%
- Population Pyknosed Nuclei (%) (HEK-293T; [5]): 24%
- Population Tubulin-Different-Phenotype (%) (HEK-293T; [5]): 9%
- Total Cell Count (HEK-293T; [5]): 451
- Population Apoptotic (%) (HEK-293T; [6]): 22%
- Population Fragmented Nuclei (%) (HEK-293T; [6]): 6%
- Population Healthy Nuclei (%) (HEK-293T; [6]): 87%
- Population Hoechst High Intensity Objects (%) (HEK-293T; [6]): 8%
- Population Membrane Permeable-Phenotype (%) (HEK-293T; [6]): 1%
- Population Mitochondria Different-Phenotype (%) (HEK-293T; [6]): 22%
- Population Mitotic Cells (%) (HEK-293T; [6]): 77%
- Population Normal (%) (HEK-293T; [6]): 91%
- Population Pyknosed Nuclei (%) (HEK-293T; [6]): 5%
- Population Tubulin-Different-Phenotype (%) (HEK-293T; [6]): 17%
- Total Cell Count (HEK-293T; [6]): 934
- Population Apoptotic (%) (HEK-293T; [7]): 27%
- Population Fragmented Nuclei (%) (HEK-293T; [7]): 16%
- Population Healthy Nuclei (%) (HEK-293T; [7]): 45%
- Population Hoechst High Intensity Objects (%) (HEK-293T; [7]): 23%
- Population Membrane Permeable-Phenotype (%) (HEK-293T; [7]): 1%
- Population Mitochondria Different-Phenotype (%) (HEK-293T; [7]): 34%
- Population Mitotic Cells (%) (HEK-293T; [7]): 72%
- Population Normal (%) (HEK-293T; [7]): 76%
- Population Pyknosed Nuclei (%) (HEK-293T; [7]): 38%
- Population Tubulin-Different-Phenotype (%) (HEK-293T; [7]): 30%
- Total Cell Count (HEK-293T; [7]): 494
- Population Apoptotic (%) (HEK-293T; [8]): 31%
- Population Fragmented Nuclei (%) (HEK-293T; [8]): 3%
- Population Healthy Nuclei (%) (HEK-293T; [8]): 83%
- Population Hoechst High Intensity Objects (%) (HEK-293T; [8]): 14%
- Population Membrane Permeable-Phenotype (%) (HEK-293T; [8]): 0%
- Population Mitochondria Different-Phenotype (%) (HEK-293T; [8]): 54%
- Population Mitotic Cells (%) (HEK-293T; [8]): 68%
- Population Normal (%) (HEK-293T; [8]): 85%
- Population Pyknosed Nuclei (%) (HEK-293T; [8]): 13%
- Population Tubulin-Different-Phenotype (%) (HEK-293T; [8]): 61%
- Total Cell Count (HEK-293T; [8]): 828
